In the library only some 2% were active in any assay of this set; here they are far more common.
CHRM5 PAM: CHRM5 positive allosteric modulation | P08912 | CHO-K1 hM5, Fluo-8 calcium, ACh EC20 PAM; 0% = ACh EC20, 100% = ACh EC100 | activation, % at 3 µM | 360,000 tested, 0.3% active | AID 624038;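 active = activation above the run cutoff, the mean activation of all test compounds plus 3 SD, cut at about 18% in these data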
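Assay system: CHO-K1 hM5 cells / Incubation: Fluo-8 loading 80 min at 37 °C plus 30 min room temperature / Technique: Fluo-8 calcium dye fluorescence, kinetic read / Repeats: single replicate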
M1 antag: human CHRM1 antagonism; P11229; CHO-K1 hM1, Fluo-8 calcium fluorescence, ACh EC80 antagonist; inhibition, % at 3 µM; 360,000 tested, 1.3% active;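 active = percent inhibition above its own plate's cutoff, namely the mean of that plate's compound wells plus 3 SD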;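 also: peak over basal fluorescence ratio during 140 s after agonist addition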
Target sequence (P11229 whole entry, looked up): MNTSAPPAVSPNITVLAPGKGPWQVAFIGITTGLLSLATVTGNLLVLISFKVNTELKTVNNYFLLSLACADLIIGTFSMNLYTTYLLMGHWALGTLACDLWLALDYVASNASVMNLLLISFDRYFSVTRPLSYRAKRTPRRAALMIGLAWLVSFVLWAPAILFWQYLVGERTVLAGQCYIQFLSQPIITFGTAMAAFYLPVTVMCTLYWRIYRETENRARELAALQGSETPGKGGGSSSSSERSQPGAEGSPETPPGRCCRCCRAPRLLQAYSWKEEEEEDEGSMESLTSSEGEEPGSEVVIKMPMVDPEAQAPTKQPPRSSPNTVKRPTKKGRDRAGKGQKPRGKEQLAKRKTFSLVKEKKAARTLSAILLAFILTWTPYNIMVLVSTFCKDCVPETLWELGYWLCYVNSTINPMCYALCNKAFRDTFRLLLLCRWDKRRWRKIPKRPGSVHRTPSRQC
CHRM5 antagonist: antagonists of human muscarinic M5 receptor (CHRM5). P08912. CHO-hM5 cells, Fluo-8 calcium fluorescence, ACh EC80. inhibition, % at 3 µM. 360,000 tested, 0.59% active;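 active = inhibition above a per-plate cutoff, the mean of that plate's test compounds plus 3 SD, cut at about 27% in these data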
M1 ag: human M1 muscarinic receptor agonism | CHO-K1 hM1, Fluo-8 calcium fluorescence, agonist mode; 0% DMSO, 100% acetylcholine EC100 | activation, % at 3 µM | 360,000 tested, 0.33% active;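 active = activation above the run's mean compound activation plus 3 SD, cut at about 16% in these data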;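 also: peak over basal fluorescence ratio within a 140 s kinetic read after compound addition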
M1 PAM: human CHRM1 positive allosteric modulation. P11229. 360,000 tested, 0.088% active. AID 588819. CHO-K1 hM1, Fluo-8 calcium fluorescence, ACh EC20; 0% = ACh EC20, 100% = maximal ACh. activation, % at 3 µM; in the data active = activation above about 19%, passing the limit was not always enough
CHRM5 agonist: CHRM5 agonism in calcium assay; activation, % at 3 µM; P08912; 360,000 tested, 0.19% active; CHO-K1 hM5 cells, Fluo-8 calcium fluorescence; 0% DMSO wells, 100% maximal acetylcholine response; AID 624037;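 active = activation above the run's mean over test compounds plus 3 SD, cut at about 23% in these data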;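 also: signal is peak over basal fluorescence ratio across the kinetic read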
Of the large screens only hits and unclear results are named; the others gave an inactive call.

O=c1ccn([C@@H]2O[C@H](CNCc3c(OCc4ccccc4F)ccc4ccccc34)[C@@H](O)[C@H]2O)c(=O)[nH]1	none
CC(NS(=O)(=O)c1ccc(Br)cc1F)[C@H](O)c1ccccc1 (stereo not given in full)	none
Cc1cc(OCC(=O)Nc2ccc(CN3CCOCC3)cc2)ccc1Cl	none
CCC(=O)N1CCc2cc(Br)cc(S(=O)(=O)CCC(=O)NCC3CCCO3)c21 (stereo not given)	CHRM5 PAM 18.8
COc1ccc(-n2nc([N+](=O)[O-])c(=NC3CCN(Cc4ccccc4)CC3)n2O)cc1	M1 antag 25
C[N+](C)(C)CCOC(=O)C1(c2ccccc2)CCCC1	M1 antag 99, CHRM5 antagonist 99
OC(CNCC1(N2CCCCC2)CCCCC1)COc1ccc(Cl)cc1Cl (stereo not given)	CHRM5 PAM 26
O=[N+]([O-])c1ccccc1C=NN1CCCCCC1	none
CCOC(=O)CN1N=C(/C=C/c2ccccc2)CCC1=O	CHRM5 agonist 28
Cc1cc(N2CCN(C(C(=O)NC3CCCC3)C(C)(C)C)CC2)c2ccccc2n1 (stereo not given)	none (no result: M1 antag, M1 ag, M1 PAM)
Cc1ccc2c(c1)C(=O)C(=O)N2Cc1ccc(Cl)cc1	M1 ag 17, CHRM5 agonist 34
COc1ccc(C(O)(CCc2ccccc2)CCN2CCCCC2)cc1 (stereo not given)	M1 antag 84
O=C(Nc1ccn(CCCNC2CCN(Cc3ccccc3)CC2)c(=O)n1)OCc1ccccc1	none
O=C(c1ccc(Br)o1)N1CCN(CCc2ccncc2)CC1	M1 antag 44
O=[N+]([O-])c1ccc(CS(=O)(=O)c2ccc(Cl)cc2)cc1	M1 antag 41
Cc1nc2ccc(C(=O)N(C)Cc3ccco3)cn2c1N(C)C(=O)CCc1ccccc1	none
COc1ccc(CN2CCCC(C(=O)c3cccc(C(F)(F)F)c3)C2)cc1O (stereo not given)	none
CC(=O)OC[C@@H]1CN(Cc2ccccc2)C[C@H](n2cnc3c(NCc4ccc(F)cc4)ncnc32)O1	none
Nc1cccc(C(=O)c2ccccc2C(=O)O)c1	none
Cc1ccc(S(=O)(=O)Nc2ccccc2C(C(=O)OC(C)(C)C)C(=O)OC(C)(C)C)cc1	none (no result: M1 antag, M1 ag, M1 PAM)
Cc1ccc(NC(=O)C2CCN(S(=O)(=O)c3ccc(N4CCCC4=O)cc3)CC2)cc1Cl	M1 antag 47.2, CHRM5 antagonist 49.5
O=C1Nc2ccccc2-c2nnnn2C1N1CCC(Cc2ccccc2)CC1 (stereo not given)	none (no result: M1 antag, M1 ag, M1 PAM)
Cc1cc(C)n(CC(O)COc2ccccc2Br)n1 (stereo not given)	none
O=C(NCc1cccc(F)c1)c1cccc2c1C(=O)c1ccc(N3CCC(Cc4ccccc4)CC3)cc1S2(=O)=O	CHRM5 antagonist 28
CCOC(=O)N(C)c1c(CC)nc2c(OCc3ccc(C(F)(F)F)cc3)cccn12	none
O=[N+]([O-])c1cc(S(=O)(=O)NCCN2CCOCC2)ccc1Sc1nnnn1-c1ccccc1	M1 antag 62
COC(=O)[C@@]1(Sc2ccc(C)cc2)CC(=O)N(c2ccccc2)[C@@H]1c1ccccc1	CHRM5 antagonist 30 (no result: M1 antag, M1 ag, M1 PAM)
Cc1sc2ncnc(NC3CCN(Cc4ccccc4)CC3)c2c1C	M1 antag 43, CHRM5 antagonist 29
CN1C(=O)C(CC(=O)Nc2ccc(F)cc2)N(NC(=O)c2cccc(F)c2)C1=S (stereo not given)	M1 antag 50
Cc1csc(SCC(=O)Nc2sc3c(c2C#N)CCC3)n1	none
O=C1C=CC(=O)N1c1cccc2cccnc12	none
CCCN1C2CCCC1CC(NC(=S)Nc1ccc(OC)cc1)C2 (stereo not given)	none
CC(=O)NC(c1ccccc1)c1nc(-c2cccc(F)c2)cs1 (stereo not given)	none
CC1CCN(S(=O)(=O)N2CCC(C(=O)NCc3ccc(F)cc3Cl)CC2)CC1	none
COc1cc(/C=C2/SC(=S)NC2=O)ccc1OS(=O)(=O)c1ccc(C)cc1	CHRM5 antagonist 36
CCOc1ccc2nc(S(=O)(=O)NC(=O)C3(C)CCN3C(=O)CCc3cccs3)sc2c1 (stereo not given)	none
COc1ccccc1C(CNC(=O)C(C)(C)Oc1ccc(Cl)cc1)N1CCCC1 (stereo not given)	M1 antag 89, CHRM5 antagonist 72
CN(CC1CCCN(CCc2cccc(C(F)(F)F)c2)C1)C(=O)c1cc2ccccc2o1 (stereo not given)	M1 antag 52
Cc1ccc(C)c(N2CCN(C3C(=O)Nc4ccccc4-n4nnnc43)CC2)c1 (stereo not given)	none (no result: M1 antag, M1 ag, M1 PAM)
COc1ccc(-n2ncc3c(N4CCN(Cc5ccccc5)CC4)ncnc32)cc1	M1 antag 23
CC(C)(CNC(=O)Cc1ccc(NS(=O)(=O)c2cccc(C(F)(F)F)c2)cc1)N1CCOCC1	M1 antag 34
Cc1ccc([C@H]2C[C@H](n3cc(-c4ccc(F)cc4)nn3)[C@@H](O)CN2CC2CCCCC2)cc1	none
Oc1ccccc1N=Cc1c(O)ccc2ccccc12	M1 ag 22
CC(C)Oc1cccc(-c2cc(C(=O)N3CCN(S(C)(=O)=O)CC3)c3ccccc3n2)c1	none
CSc1ccccc1NC(=S)NCc1ccc(Cl)cc1	M1 antag 26
CN(Cc1ccccc1)C(=O)[C@@H]1CCCN1C(=O)[C@@H]1CCCN1C(=O)c1cccc2ccccc12	none (no result: M1 antag, M1 ag, M1 PAM)
c1ccc(CNc2nc(NCCOc3ccccc3)c3sccc3n2)cc1	M1 antag 43, CHRM5 antagonist 35, M1 ag 19
CN1CCCN(C(c2ccccc2)c2ccc(Cl)cc2)CC1 (stereo not given)	M1 antag 100, CHRM5 antagonist 99
CN(C(=O)c1ccccn1)C1(C(=O)NC2CCCCC2)CCCCC1	none
COc1ccccc1N(C(=O)CNC(=O)c1ccco1)C(C(=O)NC1CCCC1)c1ccco1 (stereo not given)	none
Fc1ccc(NC(=S)N2CCN(c3cccc(C(F)(F)F)c3)CC2)cc1	none
CC(=O)C1=C(O)C(CSCc2ccccc2)N(C)C1=O (stereo not given)	none
Cc1cc(C)nc(/N=C(\N)Nc2cccc(OCc3ccccc3)c2)n1	M1 antag 59, CHRM5 antagonist 29, M1 ag 26, CHRM5 agonist 39
Cc1cccc(N2C(=O)N3[C@H](c4ccc(F)cc4)[C@@H]4C(=O)N(C5CCCCC5)C(=O)[C@@H]4[C@]3(Cc3ccc(Cl)cc3)C2=O)c1	none
O=C(Cc1cccc2ccccc12)NN=Cc1ccc2c(c1)CCC2	none
c1ccc(Cc2noc(CN3CCN(C4CCc5ccccc5C4)CC3)n2)cc1 (stereo not given)	M1 antag 88
CCOC(=O)c1[nH]c(C)c(CN(C(C)=O)c2ccc(OCC)cc2)c1C	M1 antag 26
Fc1cc(Cl)ccc1Nc1nc(NCc2ccccc2)nc2ccsc12	none
O=[N+]([O-])/C=C/c1cn(Cc2ccc(F)cc2)c2ccccc12	M1 antag 33

From PubChem
